The test system of the data set is MS2 coat protein. The experiment in a line: apparent Kd, MS2 coat protein; higher = weaker binding; RNA-MaP array; FMN 200 µM where present. In outline:
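On Illumina sequencing-chip clusters, designs were transcribed by stalled E. coli RNA polymerase and titrated with SNAP-549-labelled MS2 coat protein (0.7 or 1.5 nM, doubling to 3 µM), without and then with constant ligand, in 100 mM Tris-HCl pH 7.5, 80 mM KCl, 4 mM MgCl2, BSA, DTT, yeast tRNA and Tween-20. Apparent Kd is the median of filtered per-cluster curve fits to green signal normalised to red-channel RNA signal and control-cluster median Fmax.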

Setting [1] is: designed as: OFF switch for flavin mononucleotide, no ligand.
[2] abbreviates: ligand present: flavin mononucleotide, designed as: OFF switch for flavin mononucleotide.
[3] abbreviates: designed as: ON switch for flavin mononucleotide, no ligand.
[4] abbreviates: ligand present: flavin mononucleotide, designed as: ON switch for flavin mononucleotide.

What is called apparent Kd is the concentration giving half-maximal binding under the conditions of the assay.

“AUUUUGUCAGGAUAUGACUAGAUGCACGAAAGUGCAUCUACUUAGAAGGGACAUGAGGAUCACCCAUGUAUUCC”: the “apparent Kd” value reads like this: under setting [1], 17.3 nM; under setting [2], 17.8 nM.

For the sequence “UUUAGUUCAGGAUAUGUAGAUUUUAACAUGAGGAUCACCCAUGUAGAUCCUGAAUUAACUACAGAAGGGAACAUUA”, the “apparent Kd” value runs as follows: under setting [1], 21.3 nM; under setting [2], 75.4 nM.

Take “AGUAACAGAGGAUAUACUAUUUUAUGUGUUUGUUGUUUUGAACAUGAGGAUCACCCAUGUAGAAGGCUGAAUAA”: the “apparent Kd” value reads like this: under setting [1], 23.9 nM; under setting [2], 24.9 nM.

Turning to “UCAUAUUUACAAGGAUAUCAAUUAAUUAAACAUCCUACAUGAGGAUCACCCAUGUUAAAAUAUUAUGAGAAGGUGUAUUGUCGG”, the “apparent Kd” value was determined as 32.7 nM under setting [3] and 40.3 nM under setting [4].

In the case of “UUUUAGUGAGGAUAUACAUUUUUUUAAUUAUUUAUAAUAUUACAUGAGGAUCACCCAUGUAGAAGGCACAUUUU”, the “apparent Kd” value under setting [1] came to 24.3 nM and the “apparent Kd” value under setting [2] turned out to be 22.4 nM.

For the sequence “GAGAAGGUAGGAUAUACGAAUAAAUAGGGUAGGAAGAAGACACAUGAGGAUCACCCAUGUAGAAGGACCAAGAU”, the “apparent Kd” value came out at 18.8 nM under setting [1] and 38.3 nM under setting [2].

Regarding “AUCUCAGGACGAGGAUAUCAAUACAUGAGGAUCACCCAUGUAUUACUACUGUGAUCCUUCAAGGCUGAGAAGGCGUCCCAAAUG”, the “apparent Kd” value reads like this: under setting [1], 20.7 nM; under setting [2], 37.8 nM.

For the sequence “GGAUGACAAAGUCAUCCAAUUCGAACAUGAGGAUCACCCAUGUAGGAUAUGCUACACAAAGUGUAGCAGAAGGACAUGUGCCUU”, the “apparent Kd” value is, setting by setting: under setting [1], 30.7 nM; under setting [2], 183 nM.

As to “AAAAAGGUAGGAUAUACGAAAAAAAAGGGUAAAAUAAAUAAACAUGAGGAUCACCCAUGUAGAAGGACCAAAAA”, the “apparent Kd” value under setting [1] came to 25.3 nM and the “apparent Kd” value under setting [2] came to 64.4 nM.

On to “GGACGUCUCAUUAACAUGAGGAUCACCCAUGUCAAAAGACAUGAGGAUAUGGAACCUAAUUGGUUCCAGAAGGCAUGGACGUCC”, for which the “apparent Kd” value was determined as 802 nM under setting [3] and 62.6 nM under setting [4].

Regarding “AGUGUGUGGCAGGAUAUGCUGUUGAUUCGGGCAGCAGAAGGGUCUACAUGAGGAUCACCCAUGUAAGCGGUUGA”, the “apparent Kd” value was found to be 257 nM under setting [1] and 413 nM under setting [2].

Take “GCACGCUGGCGAGGAUAUAGACAUGAGGAUCACCCAUGUGGCGCACAUCGGGCCCUAGUCCUCAGCUAGAAGGCGCCUGUGAUA”: the “apparent Kd” value runs as follows: under setting [1], 328 nM; under setting [2], 228 nM.

Take “AGCCUACAUGAGGAUCACCCAUGUCAGGAUAUCUCGCGACGUGUCGGGUUCACGUUGCAGAGAAGGGACUCGGG”: the “apparent Kd” value was 50.7 nM under setting [1] and 67.3 nM under setting [2].

As to “AGCUAAAUGUCAGGAUAUGCCCGCCAGGUGGAAGCAGAAGGGACAUACCAGACAUGAGGAUCACCCAUGUAAACUGGGUAAGAA”, the “apparent Kd” value by setting is: under setting [3], 142 nM; under setting [4], 126 nM.

As to “GUCAGCUCGUGAGGAUAUACAUGUGCUGGAUACAGCACUAUUAAGUUCACAUGAGGAUCACCCAUGUAGAAGGCACGAGCUGAU”, the “apparent Kd” value was determined as 15.8 nM under setting [1] and 20.4 nM under setting [2].

“AAAUAAACUAGCAAAAUUUCCUCACAUGAGGAUCACCCAUGUAAGGAUAUCUGUCCUAAAAGGACAGAGAAGGUACGUGCUAGG”: the “apparent Kd” value under setting [1] was 4.53 nM and the “apparent Kd” value under setting [2] was 4.63 nM.

In the case of “UGUUGUAUUACAGGAUAUCUAUUAGUUUUAUUUAGAGAAGGGUAUUCACAUGAGGAUCACCCAUGUAUAUACGAGGAAGUUGUG”, the “apparent Kd” value under setting [3] amounted to 57.8 nM and the “apparent Kd” value under setting [4] was determined as 60.3 nM.

On to “AGCGUACAAGCUAACAUGAGGAUCACCCAUGUGGACUCAUGCGAGGAUAUCGGGAAGGAGGAUUCCGAGAAGGUGCGGUGAGCC”, for which the “apparent Kd” value amounted to 148 nM under setting [3] and 38.1 nM under setting [4].

“ACUUAUUGAGGAUAUACAGAAAAUUACAUGAGGAUCACCCAUGUUCUUCAAUGUAUAUAUGUAGAAGGCAGAAUAG”: the “apparent Kd” value runs as follows: under setting [1], 14.4 nM; under setting [2], 27.6 nM.

Turning to “GCACUUAGAGUUGAACCGUUACUAACAUGAGGAUCACCCAUGUAGGAUAUGCUAAUAGUAUUGAAGCAGAAGGACACUAAGUGC”, the “apparent Kd” value by setting is: under setting [1], 5.46 nM; under setting [2], 5.88 nM.

Turning to “AGCACGAAAGUGCAACGAUGUACGAGAAGGACAUGAGGAUCACCCAUGUUGCUGUAACUGCUUAUGUAGGAUAUCGUACAUCGA”, the “apparent Kd” value under setting [2] came to 7.01 nM.

“UUAUACAUGAGGAUCUCCCAUGACAUGAGGAUCACCCAUGUGCAGGAUAUACGUGUUAUAAUAUAGUAGAAGGGCAGACUAUAU”: the “apparent Kd” value under setting [1] amounted to 41.1 nM and the “apparent Kd” value under setting [2] was 74.3 nM.

Regarding “GUCGUGAGACAGGAUAUCCAAUCUAAACACGAGGGAGAAGGGUCUACAUGAGGAUCACCCAUGUGGUCUCAAAA”, the “apparent Kd” value runs as follows: under setting [1], 17.6 nM; under setting [2], 21.7 nM.

“UGUGCGUAUGUGAGGAUAUGCUGGUCCUUGGAUCGGCAGAAGGCACAUGAGGAUCACCCAUGUGGUGUCGUACC”: the “apparent Kd” value reads like this: under setting [1], 161 nM; under setting [2], 40.4 nM.

For the sequence “GUGAAGGUAGGAUAUACGAUAAUAUAGGGUAGAUAUAUAACACAUGAGGAUCACCCAUGUAGAAGGACCAAUUG”, the “apparent Kd” value was 34.2 nM under setting [1] and 122 nM under setting [2].

“UCGGCGCGAGGAUAUGCGGUUCCUCCCUCGGGCCGGAGCGUACAUGAGGAUCACCCAUGUAGAAGGCGCGCCGC”: the “apparent Kd” value was determined as 13.9 nM under setting [1] and 15.1 nM under setting [2].

“GGAUGACAAAGUCAUCCUAUUCGAACAUGAGGAUCACCCAUGUAGGAUAUGCUAGUCAAAGACUAGCAGAAGGACAUGUGCCUU”: the “apparent Kd” value by setting is: under setting [1], 36.4 nM; under setting [2], 164 nM.

Regarding “GUUCCACAUGAGGAUCACCCAUGUGAGGAUAUGGAUUCGCUGGCCGUAGCCAGUGGAUCCAGAAGGCGCGUGAU”, the “apparent Kd” value runs as follows: under setting [1], 77.4 nM; under setting [2], 96.6 nM.

Regarding “UCAUAAAAGAUCCUAUUUAUCUACAUGAGGAUCACCCAUGUGCAGGAUAUGCUAUAUUUAAUAAAGCAGAAGGGCAAUAACCGC”, the “apparent Kd” value by setting is: under setting [1], 127 nM; under setting [2], 309 nM.

Take “UUAUUUAUACAAGGAUAUCUAUUAUAUUCACAUCCUACAUGAGGAUCACCCAUGUUAUAUAUUUUAGAGAAGGUGUAUUGUCUG”: the “apparent Kd” value by setting is: under setting [3], 27.2 nM; under setting [4], 30.8 nM.

Take “GGUGGACAUGAGGAUCACCCAUGUGAGGAUAUCGGCUGGUGCGUGGUGGCUGGCAUCUCGAGAAGGCACAUAGU”: the “apparent Kd” value runs as follows: under setting [1], 94.4 nM; under setting [2], 171 nM.

With “AUAGUGCCGGAGAAGGACGUACCACAUGUUGAUCACCGAUAUAAGGAACGUAGGAUAUUCGACAUGAGGAUCACCCAUGUGGAU”, the “apparent Kd” value by setting is: under setting [3], 101 nM; under setting [4], 64.7 nM.

As to “CAGUACUGAGGAUAUACAUGAGGAUCACCCAUGUGUUCCAGCUGGGAAACUAGCAAAAGUAGAAGGCAGUACUG”, the “apparent Kd” value was found to be 25.5 nM under setting [1] and 395 nM under setting [2].

Regarding “UAUUCAUACGAAGGAUAUGGUUACAUGAGGAUCACCCAUGUAUGUAUAUUGAUCUAGUUAUUUAACCAGAAGGUCGAAUAUAAA”, the “apparent Kd” value is, setting by setting: under setting [1], 35.4 nM; under setting [2], 72.6 nM.

Take “GGAUGACAAAGUCAUCCAAUUCGAACAUGAGGAUCACCCAUGUAGGAUAUGCUACACAAAGUGUAGCAGAAGGACAUGUGCUUU”: the “apparent Kd” value reads like this: under setting [1], 36.5 nM; under setting [2], 169 nM.

Regarding “UCGGCCGCCGUGAGGAUAUGCCCGCGCGCCCGCGGGCAGAAGGCACAUGAGGAUCACCCAUGUCCCGCGGCAUU”, the “apparent Kd” value by setting is: under setting [1], 16.2 nM; under setting [2], 35.1 nM.

Regarding “GUAGCUUCAUUUAUACAUGAGGAUCACCCAUGUUACAUGGGUAAGGAUAUUGAUGUUAUGAUUAUCAAGAAGGUACUAUGCUAC”, the “apparent Kd” value was 663 nM under setting [3] and 39.6 nM under setting [4].

For the sequence “UGUCGGAGCAGAGGAUAUUACAUGAGGAUCACCCAUGUAUGAACCAAUAGCUGGAAACAGCAAUGUUAGAAGGCUGCUCCGACA”, the “apparent Kd” value under setting [1] was determined as 5.23 nM and the “apparent Kd” value under setting [2] was found to be 6.86 nM.

Consider “CAGGUAGACUGAGGAUAUACAUGACUUAGUCUAUCUAGGUCAUAAACCACAUGAGGAUCACCCAUGUAGAAGGCAGUCUGCCUG”, for which the “apparent Kd” value runs as follows: under setting [1], 17 nM; under setting [2], 19.8 nM.

Turning to “AGAUGACAAAGUCAUCUCUGGCAGACAUGAGGAUCACCCAUGUAGGAUAUACUACUCAAAGAGUAGUAGAAGGACAUGUGUCUU”, the “apparent Kd” value came out at 35.9 nM under setting [1] and 99.4 nM under setting [2].

Turning to “UAUAUUAUUAUAGGAUAUGGAUACGAUGCGUAUCCAGAAGGGUGAUUAUAAUAUAAUCUAUACAUGAGGAUCACCCAUGUUUAU”, the “apparent Kd” value came to 303 nM under setting [3] and 73.9 nM under setting [4].

On to “UAGAAGUCAGGAUAUCCAUGGCGGCACUUGCGUGGUGGCGUGGAGAAGGGACAUGAGGAUCACCCAUGUAAAGA”, for which the “apparent Kd” value runs as follows: under setting [1], 54.4 nM; under setting [2], 42 nM.

In the case of “CUUUCGUGAGGAUAUGUGGCUUCGAUCGUGAAAACGAGGCUACAGAAGGCACAUGAGGAUCACCCAUGUUCCUC”, the “apparent Kd” value is, setting by setting: under setting [1], 34.4 nM; under setting [2], 454 nM.

With “AACAGUGCUAAUAAAUAAGAUCUACAUGAGGAUCACCCAUGUAAGGAUAUCGUCAGGAAUACUGACGAGAAGGUACAUGCACUG”, the “apparent Kd” value came to 15 nM under setting [1] and 25.9 nM under setting [2].

As for “AAGCUCGUGUGAGGAUAUGCCGCCGUUUCGGCUGCAGAAGGUGCUACGUUACAUGAGGAUCACCCAUGUCUCUGUUGUUUCGUG”, the “apparent Kd” value under setting [3] was 23 nM and the “apparent Kd” value under setting [4] was 22.3 nM.

As to “UGGCCCGCCGGAGGAUAUCUACUCUGUGGUGCACUGCGUUUGCAAUACAUGAGGAUCACCCAUGUAGAGAAGGCCGAGGGCACA”, the “apparent Kd” value under setting [2] came to 66.9 nM.

For “AUUUAAAUGUCAGGAUAUGUCGGUAUAUACUCGGUAGAAGGGAUAAUUAUACUCAAGUACAUGAGGAUCACCCAUGUUAAAUCA”, the “apparent Kd” value is, setting by setting: under setting [3], 21.1 nM; under setting [4], 14 nM.

For “AAAAAAAAAGUAUAGGAUAUCCGAGUGGUAACAUGAGGAUCACCCAUGUGAAGAAAGGAAGAUGAGGAGAAGGAUACAAAAAAAAA”, the “apparent Kd” value is, setting by setting: under setting [3], 125 nM; under setting [4], 48.5 nM.

The values above are taken from the EternaBench riboswitch data.
